# In ChEMBL document CHEMBL1140339, “Spiro and dispiro-1,2,4-trioxolanes as antimalarial peroxides: charting a workable structure-activity relationship using simple prototypes” (J Med Chem, 2005):
# Legend:
# Mus musculus [1] = test: Antimalarial activity (10 mg/kg, subcutaneously) given 1 day post infection of mice (Mus musculus) with Plasmodium berghei is its ability to reduce parasitemia on day 3 post infection; assay type: functional
# Summary of the method: (§1)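 P. berghei-infected MORO mice, groups of three, treated 1 day postinfection with a single dose (100 or 10 mg/kg, po or sc) dissolved or suspended in 3% ethanol/7% Tween-80. Activity is percent reduction in parasitemia on day 3 postinfection versus untreated controls. Survival time is compared with an untreated control group. Individual measurements generally differed by less than 10%.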
# Mus musculus [2] = test: Survival of mice to 30-day postinfection with Plasmodium berghei upon 10 mg/kg peroral dose was determined; assay type: functional; details: route oral; summary of the method: as §1
# [3] = Plasma half life period after intravenous administration ( 30 mg/kg ); assay type: ADME, organism-based, Mus musculus; set-up: dose 30 mg/kg, route intravenous
# Summary of the method: (§2)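 Conscious, free-moving rats (n = 3 per group) were jugular- and carotid-cannulated the day before dosing under isoflurane, then fasted overnight. The iv dose was a 5 min jugular infusion in aqueous 0.1 M Captisol (10, 20 or 30 mg/kg). The oral dose was given by gavage as a suspension in 0.5% CMC/0.4% polysorbate 80/0.5% benzyl alcohol/0.9% NaCl (30, 50 or 80 mg/kg). Carotid blood was sampled over 7 h and plasma was obtained by centrifugation.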
# Plasmodium falciparum [4] = test: Anti-parasitic effect against Plasmodium berghei in mice (Mus musculus) after 4 days at 100 mg/kg/day (T/A Tween 80) peroral dose in Peters suppressive assay; assay type: functional, organism-based; set-up: route oral
# [5] = Plasma clearance after intravenous administration of 30 mg/kg; assay type: ADME, organism-based, Mus musculus; set-up: dose 30 mg/kg, route intravenous; summary of the method: as §2
# [6] = Bioavailability obtained after oral administration of 80 mg/kg; assay type: ADME, organism-based, Mus musculus; details: in vivo; summary of the method: as §2
# Plasmodium falciparum [7] = test: Antiparasitic effect against Plasmodium berghei infected mice (Mus musculus) after 100 mg/kg peroral (T/A Tween-80) dose after 3 days; assay type: functional, organism-based; set-up: dose 100 mg/kg, route oral; summary of the method: as §1
# Mus musculus [8] = test: Survival of mice to 30-day postinfection with Plasmodium berghei upon 10 mg/kg upon subcutaneous dose was determined; assay type: functional; summary of the method: as §1
# [9] = Volume distribution after intravenous administration of 30 mg/kg; assay type: ADME, organism-based, Mus musculus; set-up: dose 30 mg/kg, route intravenous; details: in vivo; summary of the method: as §2
# Plasmodium falciparum [10] = test: Antiparasitic effect against Plasmodium berghei infected mice (Mus musculus) after 100 mg/kg peroral (SSV) dose after 3 days; assay type: functional; details: route oral
# Mus musculus [11] = test: Survival of mice to 30-day postinfection with Plasmodium berghei upon 10 mg/kg upon peroral dose was determined; assay type: functional; details: route oral; summary of the method: as §1
# Plasmodium falciparum [12] = test: In vitro inhibition of chloroquine-resistant Plasmodium falciparum K1; assay type: functional, organism-based
# [13] = Plasma half life period after intravenous administration ( 20 mg/kg); details: rat, in vivo
# Mus musculus [14] = test: Antimalarial activity (10 mg/kg, peroral) given 1 day post infection of mice (Mus musculus) with Plasmodium berghei is its ability to reduce parasitaemia on day 3 post infection; assay type: functional; summary of the method: as §1
# [15] = Volume distribution after intravenous administration of 20 mg/kg; details: rat, in vivo
# Mus musculus [16] = test: Antimalarial activity (100 mg/kg, subcutaneously) given 1 day post infection of mice (Mus musculus) with Plasmodium berghei is its ability to reduce parasitemia on day 3 post infection; assay type: functional; summary of the method: as §1
# Mus musculus [17] = test: Antimalarial activity (100 mg/kg, peroral) given 1 day post infection of mice (Mus musculus) with Plasmodium berghei is its ability to reduce parasitaemia on day 3 post infection; assay type: functional; summary of the method: as §1
# Mus musculus [18] = test: Survival of mice to 30-day postinfection with Plasmodium berghei upon 100 mg/kg peroral dose was determined; assay type: functional; details: route oral; summary of the method: as §1
# Mus musculus [19] = test: Effective dose required to reduce the parasitemia in mice when compound administered with SSV after 3 day postinfection; assay type: functional
# Mus musculus [20] = species: Mus musculus; test: Effective dose required to reduce the parasitemia in mice by suppressive test after 4 day postinfection; assay type: functional
# Summary of the method: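 Peters 4-day suppressive test in P. berghei-infected mice with multiple daily oral doses. ED50/ED90 are given in (mg/kg)/day.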
# Plasmodium falciparum [21] = test: In vitro inhibition of chloroquine-sensitive Plasmodium falciparum NF54; assay type: functional, organism-based
# Mus musculus [22] = test: Survival of mice to 30-day postinfection with Plasmodium berghei upon 100 mg/kg upon subcutaneous dose was determined; assay type: functional; summary of the method: as §1
# Mus musculus [23] = test: Effective dose required to reduce the parasitemia in mice when compound administered with Tween-80 after 3 day postinfection; assay type: functional
# [24] = Plasma clearance after intravenous administration of 10 mg/kg; details: rat
# [25] = Volume distribution after intravenous administration of 10 mg/kg; details: rat, in vivo
# [26] = Bioavailability obtained after oral administration of 30 mg/kg (n=1); assay type: ADME, organism-based, Mus musculus; details: in vivo; summary of the method: as §2
# [27] = Plasma half life period after intravenous administration ( 10 mg/kg ); details: rat
# [28] = Plasma half life period after intravenous administration ( 20 mg/kg ); details: rat
# [29] = Plasma clearance after intravenous administration of 20 mg/kg; details: rat
compound,measurement,setting,value
CC1(C)COC2(CCC3(CC2)OOC2(O3)C3CC4CC(C3)CC2C4)OC1 (stereo unspecified),Reduction,Mus musculus [1],>99.99%
same,Survival,Mus musculus [2],11.4 days
same,half-life,[3],2.58 h
same,EC50,Plasmodium falciparum [4],1.8 (mg/kg)/day
same,clearance,[5],4.98 L/h/kg
same,bioavailability,[6],0.73%
same,EC50,Plasmodium falciparum [7],1.5 (mg/kg)/day
same,Survival,Mus musculus [8],18 days
same,Vd,[9],18 L/kg
same,EC90,Plasmodium falciparum [10],6.2 (mg/kg)/day
O=C1CCC2(CC1)OOC1(O2)C2CC3CC(C2)CC1C3 (stereo unspecified),Survival,Mus musculus [11],7.1 days
same,IC50,Plasmodium falciparum [12],0.48 ng/mL
same,T1/2,[13],1.95 h
same,Reduction,Mus musculus [1],99.7%
same,Reduction,Mus musculus [14],94%
same,Vd,[15],12 L/kg
same,Reduction,Mus musculus [16],>99.99%
same,Reduction,Mus musculus [17],>99.99%
same,Survival,Mus musculus [8],8.6 days
same,Survival,Mus musculus [18],10.7 days
same,ED50,Mus musculus [19],8.7 (mg/kg)/day
same,ED90,Mus musculus [19],12 (mg/kg)/day
same,ED50,Mus musculus [20],1.5 (mg/kg)/day
same,ED90,Mus musculus [20],6.1 (mg/kg)/day
same,IC50,Plasmodium falciparum [21],0.73 ng/mL
same,Survival,Mus musculus [22],30 days
same,ED50,Mus musculus [23],3.5 (mg/kg)/day
same,ED90,Mus musculus [23],7 (mg/kg)/day
c1ccc(C2CCC3(CC2)OOC2(O3)C3CC4CC(C3)CC2C4)cc1 (stereo unspecified),Reduction,Mus musculus [1],99.92%
same,Survival,Mus musculus [2],12.6 days
same,clearance,[24],1.98 L/h/kg
same,Vd,[25],5 L/kg
same,Survival,Mus musculus [8],17.1 days
same,ED90,Mus musculus [19],5.7 (mg/kg)/day
same,bioavailability,[26],9.5%
same,ED90,Mus musculus [20],2.6 (mg/kg)/day
same,ED90,Mus musculus [23],3.2 (mg/kg)/day
same,half-life,[27],1.62 h
C[C@H]1[C@@H](O)O[C@@H]2O[C@@]3(C)CC[C@H]4[C@H](C)CC[C@@H]1[C@@]24OO3 [ARTENIMOL],half-life,[28],0.433 h
same,Vd,[15]; read-out: Vd,3 L/kg
same,clearance,[29],4.32 L/h/kg
